Measured values as given in ChEMBL document CHEMBL1629614, “Inhibition of methionyl-tRNA synthetase by REP8839 and effects of resistance mutations on enzyme activity” (Antimicrob Agents Chemother, 2009).

Columns and labels:
[1] = compound: C=C(F)c1sc(CNCCCNc2cc(=O)c3ccccc3[nH]2)c(C)c1Br; assay: Ratio of Kcat to Km for Staphylococcus aureus MetRS I57N I238F mutant in presence of ATP
Outline: (§1)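 Purified recombinant S. aureus MetRS (30 nM) was assayed by ATP:PPi exchange at 30°C in Tris pH 8.0 with Mg acetate, KCl and DTT. [32P]PPi was matched to ATP, and ATP or methionine was varied. Time points from 1 to 10 min were quenched with EDTA, separated by PEI-cellulose TLC and read by phosphorimager. Initial rates were fitted to Michaelis-Menten.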

[2] = compound: C=C(F)c1sc(CNCCCNc2cc(=O)c3ccccc3[nH]2)c(C)c1Br; assay: Activity of streptococcus aureus MetRS I57N, I238F mutant by scintillation proximity assay in presence of tRNA; details: Staphylococcus aureus
[3] = compound: C=C(F)c1sc(CNCCCNc2cc(=O)c3ccccc3[nH]2)c(C)c1Br; assay: Activity of Staphylococcus aureus MetRS I57N, I238F mutant by ATP:PPi exchange assay in presence of ATP
Outline: (§2)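 Purified S. aureus MetRS (wild type or mutant; E. coli-expressed, ammonium sulfate cut, anion exchange) at 30 nM. ATP:PPi exchange at 30°C in 100 mM Tris-HCl pH 8.0, 5–10 mM Mg acetate, 80 mM KCl, 2.5 mM DTT, [32P]PPi plus cold PPi equal to ATP. Quenched with EDTA over 1–10 min, PEI-cellulose TLC, phosphorimager. Initial velocities versus varied ATP or methionine fit to Michaelis-Menten.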

[4] = compound: C=C(F)c1sc(CNCCCNc2cc(=O)c3ccccc3[nH]2)c(C)c1Br; assay: Activity of Staphylococcus aureus MetRS I57N, I238F mutant by ATP:PPi exchange assay in presence of methionine; outline: as §2
[5] = compound: C=C(F)c1sc(CNCCCNc2cc(=O)c3ccccc3[nH]2)c(C)c1Br; assay: Ratio of Kcat to Km for Staphylococcus aureus MetRS I57N I238F mutant in presence of methionine; outline: as §1
[6] = compound: C=C(F)c1sc(CNCCCNc2cc(=O)c3ccccc3[nH]2)c(C)c1Br; assay: Ratio of Kcat to Km for Staphylococcus aureus MetRS I57N I238F mutant in presence of tRNA
Outline: (§3)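 Purified recombinant S. aureus MetRS was assayed by tRNA aminoacylation at 30°C for 1 to 7.5 min to obtain initial rates. Buffer was Tris pH 8.0 with Mg acetate, 2.5 mM ATP, KCl, DTT, BSA, [3H]methionine and crude E. coli tRNA. Reactions were EDTA-stopped, and charged tRNA was read by scintillation proximity with polylysine beads at pH 2.0.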

[7] = compound: C=C(F)c1sc(CNCCCNc2cc(=O)c3ccccc3[nH]2)c(C)c1Br; assay: Ratio of Kcat to Km for Staphylococcus aureus MetRS G54A A64P mutant in presence of ATP; outline: as §1
[8] = compound: C=C(F)c1sc(CNCCCNc2cc(=O)c3ccccc3[nH]2)c(C)c1Br; assay: Ratio of Kcat to Km for Staphylococcus aureus MetRS G54A A64P mutant in presence of tRNA; outline: as §3
[9] = compound: C=C(F)c1sc(CNCCCNc2cc(=O)c3ccccc3[nH]2)c(C)c1Br; assay: Activity of Staphylococcus aureus MetRS G54A, A64P mutant by ATP:PPi exchange assay in presence of methionine; outline: as §2
[10] = compound: C=C(F)c1sc(CNCCCNc2cc(=O)c3ccccc3[nH]2)c(C)c1Br; assay: Ratio of Kcat to Km for Staphylococcus aureus MetRS G54A A64P mutant in presence of methionine; outline: as §1
[11] = compound: C=C(F)c1sc(CNCCCNc2cc(=O)c3ccccc3[nH]2)c(C)c1Br; assay: Activity of Staphylococcus aureus MetRS G54A, A64P mutant by ATP:PPi exchange assay in presence of ATP; outline: as §2
[12] = compound: C=C(F)c1sc(CNCCCNc2cc(=O)c3ccccc3[nH]2)c(C)c1Br; assay: Activity of streptococcus aureus MetRS G54A, A64P mutant by scintillation proximity assay in presence of tRNA; details: Staphylococcus aureus
[13] = compound: C=C(F)c1sc(CNCCCNc2cc(=O)c3ccccc3[nH]2)c(C)c1Br; assay: Ratio of Kcat to Km for Staphylococcus aureus MetRS I57N A247E mutant in presence of tRNA; outline: as §3
[14] = compound: C=C(F)c1sc(CNCCCNc2cc(=O)c3ccccc3[nH]2)c(C)c1Br; assay: Ratio of Kcat to Km for Staphylococcus aureus MetRS I57N A247E mutant in presence of ATP; outline: as §1
[15] = compound: C=C(F)c1sc(CNCCCNc2cc(=O)c3ccccc3[nH]2)c(C)c1Br; assay: Activity of streptococcus aureus MetRS I57N, A247E mutant by scintillation proximity assay in presence of tRNA; details: Staphylococcus aureus
[16] = compound: C=C(F)c1sc(CNCCCNc2cc(=O)c3ccccc3[nH]2)c(C)c1Br; assay: Activity of Staphylococcus aureus MetRS I57N, A247E mutant by ATP:PPi exchange assay in presence of ATP; outline: as §2
[17] = compound: C=C(F)c1sc(CNCCCNc2cc(=O)c3ccccc3[nH]2)c(C)c1Br; assay: Activity of Staphylococcus aureus MetRS I57N, A247E mutant by ATP:PPi exchange assay in presence of methionine; outline: as §2
[18] = compound: C=C(F)c1sc(CNCCCNc2cc(=O)c3ccccc3[nH]2)c(C)c1Br; assay: Ratio of Kcat to Km for Staphylococcus aureus MetRS I57N A247E mutant in presence of methionine; outline: as §1
[19] = compound: C=C(F)c1sc(CNCCCNc2cc(=O)c3ccccc3[nH]2)c(C)c1Br; assay: Ratio of Kcat to Km for Staphylococcus aureus MetRS I57N G54S mutant in presence of methionine; outline: as §1
[20] = compound: C=C(F)c1sc(CNCCCNc2cc(=O)c3ccccc3[nH]2)c(C)c1Br; assay: Ratio of Kcat to Km for Staphylococcus aureus MetRS I57N G54S mutant in presence of tRNA; outline: as §3
[21] = compound: C=C(F)c1sc(CNCCCNc2cc(=O)c3ccccc3[nH]2)c(C)c1Br; assay: Activity of Staphylococcus aureus MetRS I57N, G54S mutant by ATP:PPi exchange assay in presence of methionine; outline: as §2
[22] = compound: C=C(F)c1sc(CNCCCNc2cc(=O)c3ccccc3[nH]2)c(C)c1Br; assay: Ratio of Kcat to Km for Staphylococcus aureus MetRS I57N G54S mutant in presence of ATP; outline: as §1
[23] = compound: C=C(F)c1sc(CNCCCNc2cc(=O)c3ccccc3[nH]2)c(C)c1Br; assay: Activity of Staphylococcus aureus MetRS I57N, G54S mutant by ATP:PPi exchange assay in presence of ATP; outline: as §2
[24] = compound: C=C(F)c1sc(CNCCCNc2cc(=O)c3ccccc3[nH]2)c(C)c1Br; assay: Activity of streptococcus aureus MetRS I57N, G54S mutant by scintillation proximity assay in presence of tRNA; details: Staphylococcus aureus

B1: Methionine--tRNA ligase (Staphylococcus aureus subsp. aureus MW2), Q8NY00 I57N,I238F (protein)
chain: MAKETFYITTPIYYPSGNLHIGHAYSTVAGDVIARYKRMQGYDVRYLTGTDEHGQKNQEKAQKAGKTEIEYLDEMIAGIKQLWAKLEISNDDFIRTTEERHKHVVEQVFERLLKQGDIYLGEYEGWYSVPDETYYTESQLVDPQYENGKIIGGKSPDSGHEVELVKEESYFFNISKYTDRLLEFYDQNPDFIQPPSRKNEMINNFIKPGLADLAVSRTSFNWGVHVPSNPKHVVYVWFDALVNYISALGYLSDDESLFNKYWPADIHLMAKEIVRFHSIIWPILLMALDLPLPKKVFAHGWILMKDGKMSKSKGNVVDPNILIDRYGLDATRYYLMRELPFGSDGVFTPEAFVERTNFDLANDLGNLVNRTISMVNKYFDGELPAYQGPLHELDEEMEAMALETVKSYTESMESLQFSVALSTVWKFISRTNKYIDETTPWVLAKDDSQKDMLGNVMAHLVENIRYAAVLLRPFLTHAPKEIFEQLNINNPQFMEFSSLEQYGVLTESIMVTGQPKPIFPRLDSEAEIAYIKESMQPPATEEEKEEIPSKPQIDIKDFDKVEIKAATIINAEHVKKSDKLLKIQVDLDSEQRQIVSGIAKFYTPDDIIGKKVAVVTNLKPAKLMGQKSEGMILSAEKDGVLTLVSLPSAIPNGAVIK
In the case of B1, the kcat/Km [1] is reported as 8000 M⁻¹ s⁻¹, the Km [2] is reported as 0.89 µM and the kcat [2] is reported as 0.066 s⁻¹. The Km [3] was 1610 µM, the Km [4] was 85 µM and the kcat [4] was 13 s⁻¹. The kcat/Km [5] was 150000 M⁻¹ s⁻¹ and the kcat/Km [6] was 74000 M⁻¹ s⁻¹.

B2: Methionine--tRNA ligase (Staphylococcus aureus subsp. aureus MW2), Q8NY00 G54A,A64P (protein)
chain: MAKETFYITTPIYYPSGNLHIGHAYSTVAGDVIARYKRMQGYDVRYLTGTDEHAQKIQEKAQKPGKTEIEYLDEMIAGIKQLWAKLEISNDDFIRTTEERHKHVVEQVFERLLKQGDIYLGEYEGWYSVPDETYYTESQLVDPQYENGKIIGGKSPDSGHEVELVKEESYFFNISKYTDRLLEFYDQNPDFIQPPSRKNEMINNFIKPGLADLAVSRTSFNWGVHVPSNPKHVVYVWIDALVNYISALGYLSDDESLFNKYWPADIHLMAKEIVRFHSIIWPILLMALDLPLPKKVFAHGWILMKDGKMSKSKGNVVDPNILIDRYGLDATRYYLMRELPFGSDGVFTPEAFVERTNFDLANDLGNLVNRTISMVNKYFDGELPAYQGPLHELDEEMEAMALETVKSYTESMESLQFSVALSTVWKFISRTNKYIDETTPWVLAKDDSQKDMLGNVMAHLVENIRYAAVLLRPFLTHAPKEIFEQLNINNPQFMEFSSLEQYGVLTESIMVTGQPKPIFPRLDSEAEIAYIKESMQPPATEEEKEEIPSKPQIDIKDFDKVEIKAATIINAEHVKKSDKLLKIQVDLDSEQRQIVSGIAKFYTPDDIIGKKVAVVTNLKPAKLMGQKSEGMILSAEKDGVLTLVSLPSAIPNGAVIK
For B2, the kcat/Km [7] was 1000 M⁻¹ s⁻¹, the kcat/Km [8] was 2000 M⁻¹ s⁻¹ and the Km [9] was 1070 µM. It also gave a kcat [9] of 1 s⁻¹, a kcat/Km [10] of 1000 M⁻¹ s⁻¹ and a Km [11] of 760 µM. The Km [12] was 0.57 µM and the kcat [12] was 0.001 s⁻¹.

B3: Methionine--tRNA ligase (Staphylococcus aureus subsp. aureus MW2), Q8NY00 I57N,A247E (protein)
chain: MAKETFYITTPIYYPSGNLHIGHAYSTVAGDVIARYKRMQGYDVRYLTGTDEHGQKNQEKAQKAGKTEIEYLDEMIAGIKQLWAKLEISNDDFIRTTEERHKHVVEQVFERLLKQGDIYLGEYEGWYSVPDETYYTESQLVDPQYENGKIIGGKSPDSGHEVELVKEESYFFNISKYTDRLLEFYDQNPDFIQPPSRKNEMINNFIKPGLADLAVSRTSFNWGVHVPSNPKHVVYVWIDALVNYISELGYLSDDESLFNKYWPADIHLMAKEIVRFHSIIWPILLMALDLPLPKKVFAHGWILMKDGKMSKSKGNVVDPNILIDRYGLDATRYYLMRELPFGSDGVFTPEAFVERTNFDLANDLGNLVNRTISMVNKYFDGELPAYQGPLHELDEEMEAMALETVKSYTESMESLQFSVALSTVWKFISRTNKYIDETTPWVLAKDDSQKDMLGNVMAHLVENIRYAAVLLRPFLTHAPKEIFEQLNINNPQFMEFSSLEQYGVLTESIMVTGQPKPIFPRLDSEAEIAYIKESMQPPATEEEKEEIPSKPQIDIKDFDKVEIKAATIINAEHVKKSDKLLKIQVDLDSEQRQIVSGIAKFYTPDDIIGKKVAVVTNLKPAKLMGQKSEGMILSAEKDGVLTLVSLPSAIPNGAVIK
Protein B3 has a kcat/Km [13] of 18000 M⁻¹ s⁻¹, a kcat/Km [14] of 5000 M⁻¹ s⁻¹ and a Km [15] of 0.45 µM. It also gave a kcat [15] of 0.008 s⁻¹, a Km [16] of 2230 µM and a Km [17] of 250 µM. The kcat [17] was 11 s⁻¹ and the kcat/Km [18] was 40000 M⁻¹ s⁻¹.

B4: Methionine--tRNA ligase (Staphylococcus aureus subsp. aureus MW2), Q8NY00 I57N,G54S (protein)
chain: MAKETFYITTPIYYPSGNLHIGHAYSTVAGDVIARYKRMQGYDVRYLTGTDEHSQKNQEKAQKAGKTEIEYLDEMIAGIKQLWAKLEISNDDFIRTTEERHKHVVEQVFERLLKQGDIYLGEYEGWYSVPDETYYTESQLVDPQYENGKIIGGKSPDSGHEVELVKEESYFFNISKYTDRLLEFYDQNPDFIQPPSRKNEMINNFIKPGLADLAVSRTSFNWGVHVPSNPKHVVYVWIDALVNYISALGYLSDDESLFNKYWPADIHLMAKEIVRFHSIIWPILLMALDLPLPKKVFAHGWILMKDGKMSKSKGNVVDPNILIDRYGLDATRYYLMRELPFGSDGVFTPEAFVERTNFDLANDLGNLVNRTISMVNKYFDGELPAYQGPLHELDEEMEAMALETVKSYTESMESLQFSVALSTVWKFISRTNKYIDETTPWVLAKDDSQKDMLGNVMAHLVENIRYAAVLLRPFLTHAPKEIFEQLNINNPQFMEFSSLEQYGVLTESIMVTGQPKPIFPRLDSEAEIAYIKESMQPPATEEEKEEIPSKPQIDIKDFDKVEIKAATIINAEHVKKSDKLLKIQVDLDSEQRQIVSGIAKFYTPDDIIGKKVAVVTNLKPAKLMGQKSEGMILSAEKDGVLTLVSLPSAIPNGAVIK
B4 gave a kcat/Km [19] of 20000 M⁻¹ s⁻¹, a kcat/Km [20] of 5000 M⁻¹ s⁻¹ and a Km [21] of 360 µM. The kcat [21] was 6 s⁻¹, the kcat/Km [22] was 8000 M⁻¹ s⁻¹ and the Km [23] was 765 µM. The Km [24] was 0.41 µM and the kcat [24] was 0.002 s⁻¹.
